Assays:
[1] = Oral bioavailability in rat at 2 mg/kg; assay type: ADME, organism-based; settings: in vivo
Summary of the method: (§1)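 Rat pharmacokinetics: iv dose 1 mg/kg; po dose 1 or 2 mg/kg depending on compound. AUC taken over 0–8 h. Unbound parameters calculated using plasma free fraction.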

Rattus norvegicus [2] = organism: Rattus norvegicus; test: Cardiotoxicity in rat assessed as increase in cardiac contractility at plasma concentration of 4.7 ug/ml; assay type: toxicity, organism-based
Rattus norvegicus [3] = test: Antiallodynic activity in po dosed chronic constriction injury Sprague-Dawley rat model of neuropathic pain assessed as attenuation of mechanical allodynia induced by von Frey hair stimulation to the ipsilateral hind paw; assay type: functional, organism-based
Summary of the method: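 Rat neuropathic pain models dosed orally. Mechanical allodynia measured by von Frey stimulation of the injured ipsilateral paw, with a 15 g threshold taken as maximal possible effect and results expressed as %MPE. Vehicle 10% DMSO in PEG; n = 6 per group.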

[4] = molecular target: T1, Transient receptor potential cation channel subfamily V member 3 (Homo sapiens) (UniProt Q8NET8); test: Binding affinity to TRPV3 (unknown origin) at 10 uM
T1 sequence (whole entry): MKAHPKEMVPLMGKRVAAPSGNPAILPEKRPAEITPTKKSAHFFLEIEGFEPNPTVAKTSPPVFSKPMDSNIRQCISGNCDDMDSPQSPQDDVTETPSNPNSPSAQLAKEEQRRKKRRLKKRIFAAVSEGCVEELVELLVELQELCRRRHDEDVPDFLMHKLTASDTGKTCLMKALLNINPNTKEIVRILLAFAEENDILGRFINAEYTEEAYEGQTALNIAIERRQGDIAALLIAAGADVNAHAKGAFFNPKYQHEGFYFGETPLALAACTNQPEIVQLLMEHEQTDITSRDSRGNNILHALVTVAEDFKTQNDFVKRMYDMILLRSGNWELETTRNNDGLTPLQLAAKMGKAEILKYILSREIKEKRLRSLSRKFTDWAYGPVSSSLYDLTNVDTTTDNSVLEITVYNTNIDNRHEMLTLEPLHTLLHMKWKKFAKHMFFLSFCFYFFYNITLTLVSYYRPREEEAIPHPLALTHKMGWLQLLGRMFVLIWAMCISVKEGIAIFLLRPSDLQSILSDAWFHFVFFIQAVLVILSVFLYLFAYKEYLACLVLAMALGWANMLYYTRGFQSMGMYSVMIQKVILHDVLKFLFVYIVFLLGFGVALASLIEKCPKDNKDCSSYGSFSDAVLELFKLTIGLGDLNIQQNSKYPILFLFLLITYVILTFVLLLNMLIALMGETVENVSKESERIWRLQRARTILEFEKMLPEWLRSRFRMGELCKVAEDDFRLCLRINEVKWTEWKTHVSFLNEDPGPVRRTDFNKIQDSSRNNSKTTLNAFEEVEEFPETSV

Liver microsome = test: Unbound intrinsic clearance in rat liver microsomes after 5 hrs by LC-MS/MS analysis; assay type: ADME
Summary of the method: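 Microsomal stability run in an automated high-throughput plate format. Intrinsic clearance corrected for nonspecific microsomal binding using measured unbound fraction (fu,mic), reported as unbound Clint in L/h/kg.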

Rattus norvegicus [5] = test: Toxicity in sciatic nerve ligation Sprague-Dawley rat model of neuropathic pain assessed as overt impairments at 10 to 100 mg/kg, po; assay type: organism-based; settings: in vivo
Rattus norvegicus [6] = test: Toxicity in chronic constriction injury Sprague-Dawley rat model of neuropathic pain assessed as behavioral changes at 10 to 100 mg/kg, po; assay type: organism-based; settings: in vivo
[7] = molecular target: Transient receptor potential cation channel subfamily V member 1 (Homo sapiens) (UniProt Q8NER1); test: Binding affinity to TRPV1 (unknown origin) at 10 uM
Summary of the method: (§2)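 Selectivity screen at 10 µM across CEREP and internal target panels. Readout is percent binding, with 50% as the threshold.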

[8] = Volume of distribution at steady state in rat at 1 mg/kg, iv or 2 mg/kg, po; assay type: ADME, organism-based; settings: in vivo, read-out: Vdss; summary of the method: as §1
[9] = Fraction unbound in human plasma; assay type: ADME, cell-free
Rattus norvegicus [10] = organism: Rattus norvegicus; test: Cardiotoxicity in rat assessed as increase in mean arterial pressure; assay type: toxicity, organism-based, Artery; settings: in vivo
[11] = Half life in rat at 1 mg/kg, iv; assay type: ADME, organism-based; settings: in vivo; summary of the method: as §1
[12] = AUC(0 to 8 hrs) in rat at 2 mg/kg, po; assay type: ADME, organism-based; set-up: time < 6 hr, dose 2 mg/kg, route oral; settings: in vivo; summary of the method: as §1
[13] = molecular target: T2, Transient receptor potential cation channel subfamily V member 3 (Homo sapiens, UniProt Q8NET8); test: Antagonist activity at human TRPV3 expressed in recombinant HEK293 cells assessed as inhibition of 2-APB induced currents by patch-clamp electrophysiological assay; assay type: cell-based
T2 sequence (Q8NET8 whole entry): T1 sequence (whole entry)

[14] = molecular target: Voltage-dependent L-type calcium channel subunit alpha-1C (Homo sapiens, UniProt Q13936); test: Binding affinity to Cav1.2 (unknown origin) at 10 uM; summary of the method: as §2
Rattus norvegicus [15] = test: Antiallodynic activity in Sprague-Dawley rat reserpine model of central pain assessed as increase in reserpine induced muscle pressure threshold at 10 to 100 mg/kg, po measured at 1 hr post dosing; assay type: functional, organism-based

Sequence of Transient receptor potential cation channel subfamily V member 1 (Homo sapiens) (Q8NER1 whole entry): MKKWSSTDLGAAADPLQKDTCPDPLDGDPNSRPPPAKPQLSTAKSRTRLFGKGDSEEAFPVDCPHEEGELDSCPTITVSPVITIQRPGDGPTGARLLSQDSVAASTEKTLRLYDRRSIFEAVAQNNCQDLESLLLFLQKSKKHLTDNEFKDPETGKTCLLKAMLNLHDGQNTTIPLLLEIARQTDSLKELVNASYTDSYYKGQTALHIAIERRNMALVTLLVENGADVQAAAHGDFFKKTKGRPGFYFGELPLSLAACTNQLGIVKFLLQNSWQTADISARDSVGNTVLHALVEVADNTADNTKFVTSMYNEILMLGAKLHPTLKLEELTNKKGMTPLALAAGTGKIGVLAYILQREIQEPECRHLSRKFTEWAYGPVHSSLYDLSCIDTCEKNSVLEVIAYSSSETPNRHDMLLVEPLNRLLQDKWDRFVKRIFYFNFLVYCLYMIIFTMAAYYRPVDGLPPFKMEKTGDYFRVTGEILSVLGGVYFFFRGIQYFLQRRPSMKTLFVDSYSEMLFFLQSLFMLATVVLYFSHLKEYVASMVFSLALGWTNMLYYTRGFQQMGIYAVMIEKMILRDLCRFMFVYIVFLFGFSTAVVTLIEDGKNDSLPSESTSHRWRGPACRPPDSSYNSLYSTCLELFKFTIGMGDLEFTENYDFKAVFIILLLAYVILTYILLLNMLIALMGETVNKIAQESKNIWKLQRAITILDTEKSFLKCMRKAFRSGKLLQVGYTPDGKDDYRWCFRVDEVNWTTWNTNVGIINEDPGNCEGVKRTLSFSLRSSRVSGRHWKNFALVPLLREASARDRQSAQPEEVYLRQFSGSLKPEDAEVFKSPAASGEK
Sequence of Voltage-dependent L-type calcium channel subunit alpha-1C (Q13936 whole entry): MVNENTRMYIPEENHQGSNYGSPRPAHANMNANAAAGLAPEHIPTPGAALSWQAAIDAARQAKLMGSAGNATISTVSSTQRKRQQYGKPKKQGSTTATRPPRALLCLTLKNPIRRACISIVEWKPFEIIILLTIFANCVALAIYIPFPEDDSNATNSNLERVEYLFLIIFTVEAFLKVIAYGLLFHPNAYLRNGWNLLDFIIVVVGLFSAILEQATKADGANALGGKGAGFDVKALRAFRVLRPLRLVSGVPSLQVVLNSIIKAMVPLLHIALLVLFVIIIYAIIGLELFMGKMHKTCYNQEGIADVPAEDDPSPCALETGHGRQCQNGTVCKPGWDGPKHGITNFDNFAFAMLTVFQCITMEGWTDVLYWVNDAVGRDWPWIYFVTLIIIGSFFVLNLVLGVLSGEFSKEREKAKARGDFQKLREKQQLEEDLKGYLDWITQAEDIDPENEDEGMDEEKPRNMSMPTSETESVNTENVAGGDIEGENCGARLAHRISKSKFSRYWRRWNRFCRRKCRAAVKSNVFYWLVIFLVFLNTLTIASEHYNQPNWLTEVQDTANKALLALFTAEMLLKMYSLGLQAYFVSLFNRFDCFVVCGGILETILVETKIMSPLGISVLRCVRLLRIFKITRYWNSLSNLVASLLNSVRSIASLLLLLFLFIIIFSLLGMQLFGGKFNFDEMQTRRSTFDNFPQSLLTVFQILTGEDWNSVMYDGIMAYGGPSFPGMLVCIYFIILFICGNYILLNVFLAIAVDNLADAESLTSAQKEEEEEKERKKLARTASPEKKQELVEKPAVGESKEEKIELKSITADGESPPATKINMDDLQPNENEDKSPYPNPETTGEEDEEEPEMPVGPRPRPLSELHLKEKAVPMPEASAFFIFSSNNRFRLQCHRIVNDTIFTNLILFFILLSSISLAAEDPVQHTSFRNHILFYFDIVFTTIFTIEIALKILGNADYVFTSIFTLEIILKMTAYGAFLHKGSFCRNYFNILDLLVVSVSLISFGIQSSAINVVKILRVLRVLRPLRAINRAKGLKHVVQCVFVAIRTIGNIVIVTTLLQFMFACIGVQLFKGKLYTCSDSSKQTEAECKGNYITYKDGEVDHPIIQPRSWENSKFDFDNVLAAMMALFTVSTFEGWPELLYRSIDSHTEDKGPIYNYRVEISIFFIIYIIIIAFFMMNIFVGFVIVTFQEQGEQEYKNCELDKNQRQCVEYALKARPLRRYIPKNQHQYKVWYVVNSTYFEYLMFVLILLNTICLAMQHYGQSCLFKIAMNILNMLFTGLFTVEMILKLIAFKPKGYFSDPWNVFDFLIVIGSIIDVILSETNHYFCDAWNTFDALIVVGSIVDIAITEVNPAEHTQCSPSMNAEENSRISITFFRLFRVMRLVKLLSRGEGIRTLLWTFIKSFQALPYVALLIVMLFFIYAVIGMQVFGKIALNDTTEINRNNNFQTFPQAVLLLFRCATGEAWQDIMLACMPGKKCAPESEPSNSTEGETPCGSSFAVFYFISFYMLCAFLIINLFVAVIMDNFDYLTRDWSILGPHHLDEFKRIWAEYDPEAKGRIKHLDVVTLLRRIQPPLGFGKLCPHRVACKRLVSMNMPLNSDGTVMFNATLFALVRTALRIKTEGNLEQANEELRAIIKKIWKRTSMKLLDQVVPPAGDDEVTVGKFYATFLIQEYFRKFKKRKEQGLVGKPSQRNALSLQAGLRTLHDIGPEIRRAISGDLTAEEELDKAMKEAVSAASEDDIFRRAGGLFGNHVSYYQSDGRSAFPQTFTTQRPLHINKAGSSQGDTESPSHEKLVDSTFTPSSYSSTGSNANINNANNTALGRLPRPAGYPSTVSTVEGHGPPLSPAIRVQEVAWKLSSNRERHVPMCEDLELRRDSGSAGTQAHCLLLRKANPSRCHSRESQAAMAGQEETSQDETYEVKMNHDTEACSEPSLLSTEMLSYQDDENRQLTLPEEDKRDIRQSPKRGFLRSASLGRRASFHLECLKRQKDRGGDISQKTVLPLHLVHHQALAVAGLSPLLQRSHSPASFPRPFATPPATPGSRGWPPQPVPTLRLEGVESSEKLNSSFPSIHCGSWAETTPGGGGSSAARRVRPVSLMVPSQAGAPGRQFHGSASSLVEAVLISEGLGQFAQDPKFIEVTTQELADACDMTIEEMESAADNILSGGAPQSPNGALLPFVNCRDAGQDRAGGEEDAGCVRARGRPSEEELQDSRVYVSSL

bioavailability [1]: 26%
Activity [4]: > 50%
CL free (Liver microsome): 100 mL/min/kg
Activity [7]: < 50%
Vd [8]: 1.4 L/kg
fraction unbound [9]: 0.89
half-life [11]: 30 min
AUC(0-t) at 6 h [12]: 380 ng·h/mL
IC50 [13]: 380 nM
Compound: C[C@]1(O)C[C@](c2cc(C(F)(F)F)ccn2)([C@H](O)c2ccccn2)C1 (mixture of isomers)
Activity (Rattus norvegicus [2]): Non-toxic
Activity (Rattus norvegicus [3]): Dose-dependent effect
EC50 (Rattus norvegicus [3]): 11 µmol
Activity (Rattus norvegicus [5]): Non-toxic
Activity (Rattus norvegicus [6]): Non-toxic
Activity (Rattus norvegicus [10]): Non-toxic
Activity [14]: < 50%
Activity (Rattus norvegicus [15]): Dose-dependent effect

Reference: ChEMBL document CHEMBL3826935, “Synthesis and Pharmacology of (Pyridin-2-yl)methanol Derivatives as Novel and Selective Transient Receptor Potential Vanilloid 3 Antagonists” (J Med Chem, 2016)
